{
  "source": "paper PMC6896334",
  "about": "(Cell reports, 2019)",
  "key": {"Id1 (59–104)": {"molecular_target": "T1, Id1 (59–104) (Mus musculus, UniProt P20067)", "T1 sequence (P20067 59-104)": "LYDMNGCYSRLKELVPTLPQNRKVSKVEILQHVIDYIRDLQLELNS", "experiment": "UV crosslinking of AGX51-XL2 to purified Id1 and mass spectrometry", "type": "binding", "conditions": "10-fold excess of AGX51", "outline": "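Purified Id1 (aa 59–104, 1 µg) was mixed in the dark with 19.7 ng of a benzophenone photoreactive test-compound analog in DMSO and UV-irradiated for 20 min, with a no-UV control. Samples were run in the dark on a 15% denaturing gel and silver stained. Bands were excised for mass spectrometry.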"}, "HUVECs [1]": {"system": "HUVECs", "experiment": "HUVEC cell branching assay on matrigel", "type": "cell-based, human", "conditions": "0–40 μM, 18–20 h on matrigel, vs vehicle, p < 0.05", "outline": "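HUVECs (80,000 per well) in EGM-2 containing the test compound at the indicated concentration were plated on Matrigel pre-solidified for 30 min at 37°C. After 18–20 h, media was removed and wells were fixed in 10% buffered formalin for 15 min. Tubes were imaged by inverted microscope at 10x. Nodes, junctions, meshes and total branching length were scored by Angiogenesis Analyzer, n = 4 per concentration, Wilcoxon test.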"}, "ID1": {"molecular_target": "T2, ID1 (Homo sapiens, UniProt P41134)", "T2 sequence (P41134 1-155)": "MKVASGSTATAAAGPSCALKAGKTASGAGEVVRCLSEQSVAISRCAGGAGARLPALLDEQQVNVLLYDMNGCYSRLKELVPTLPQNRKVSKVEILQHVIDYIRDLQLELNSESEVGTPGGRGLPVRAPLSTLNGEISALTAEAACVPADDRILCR", "experiment": "Western blot for ID1 in HUVECs", "type": "cell-based", "conditions": "0–40 μM, 24 h", "outline": "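HUVECs treated with 0–40 µM test compound for 24 h. Whole-cell lysates were immunoblotted for the target protein. Infrared band intensities were blank-subtracted and normalised to tubulin.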"}, "E47-ID1 cellular complex": {"molecular_target": "T3, E47-ID1 cellular complex (Homo sapiens, UniProt P41134)", "T3 sequence (P41134 1-155)": "T2 sequence (P41134 1-155)", "experiment": "Immunoprecipitation of endogenous ID1 and E47 in HCT116 cells", "type": "cell-based", "conditions": "HCT116, 60 μM, 1 h", "outline": "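HCT116 cells were exposed for 1 h and lysed in NP40 or RIPA buffer with phosphatase/protease inhibitors, then cleared 15 min at 15,000 rpm, 4°C. Lysates were immunoprecipitated overnight at 4°C with anti-ID1 or anti-E2A plus protein G/A beads, washed four times and eluted in SDS sample buffer. SDS-PAGE/PVDF blots (5% milk in TBS-0.1% Tween20) were probed for ID1 (1:500) or E2A (1:1000), alongside whole-cell lysate blots.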"}, "HUVECs [2]": {"system": "HUVECs", "experiment": "HUVEC scratch assay", "type": "cell-based, human", "conditions": "0–40 μM, 24 h", "outline": "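HUVECs grown on 0.1% fibronectin-coated wells to confluence over 24 h. They were then serum-starved for 4 h in endothelial basal medium and scratched with a pipette tip to create a cell-free zone before exposure to the test compound.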"}, "Cyclin D1": {"system": "Cyclin D1", "experiment": "Western blot for Cyclin D1 in HCT116 cells", "type": "cell-based, human", "conditions": "HCT116, 40 μM, 0-48 hours"}, "[3]": {"experiment": "Concentration of AGX51 in the eyes after i.p. dosing", "type": "in vivo, mouse", "outline": "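Test compound given i.p. at 30 mg/kg. Eyes were dissected at time points over 24 h, extracted, and compound content per eye measured by mass spectrometry.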"}, "ID1 mRNA": {"system": "ID1 mRNA", "experiment": "qRT-PCR for ID1 in HCT116 cells", "type": "cell-based, human", "conditions": "HCT116, 40 μM, 24 hours", "outline": "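ID1 transcript measured by qRT-PCR after treatment, using validated QuantiTect primer sets with GAPDH as reference. Fold change was calculated by the delta-delta CT method.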"}, "HUVECs [4]": {"system": "HUVECs", "experiment": "HUVEC cell growth", "type": "cell-based, human", "conditions": "20 μM, 5 days", "outline": "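HUVECs seeded at 38,000 cells per 24-well well, in triplicate for each time point, with 20 µM test compound or DMSO. Viable cells were counted by trypan blue exclusion on days 1, 3 and 5 after seeding.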"}, "[5]": {"experiment": "14-day toxicity study, i.p. dosing", "type": "in vivo, mouse", "conditions": "mice, 60 mg/kg i.p. bid, 14 days", "outline": "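Mice given the test compound or vehicle (70% DMSO in water) i.p. at 60 mg/kg twice daily for 14 consecutive days. They were sacrificed 24 h after the last dose for gross and complete necropsy and clinical pathology. Clinical chemistry covered BUN, creatinine, ALP, ALT, AST, GGT, bilirubin, total protein, albumin, globulin, phosphorus, glucose, cholesterol, calcium, sodium, potassium and chloride.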"}, "ID1, ID2, ID3, and ID4": {"system": "ID1, ID2, ID3, and ID4", "experiment": "Western blot for ID proteins in HCT116 cells", "type": "cell-based, human", "conditions": "HCT116, 40 μM, 0-48 hours"}, "Water solubility": {"experiment": "Water solubility", "type": "physicochemical"}},
  "data": [
    {"smiles": "CCC(=O)N(CCC(c1ccc2c(c1)OCO2)c1ccccc1OC)Cc1ccccc1", "note": "(stereo not shown) [AGX51, N-(3-(benzo[d][1,3]dioxol-5-yl)-3-(2-methoxyphenyl)propyl)-N-benzylpropionamide]", "values": [
      {"measurement": "AGX51-XL2 binding to Id1 in the presence of competitor", "setting": "Id1 (59–104)", "result": "significant decrease in AGX51-XL2 binding to Id1"},
      {"measurement": "vascular branching (nodes, junctions, meshes, total branching length)", "setting": "HUVECs [1]", "result": "significantly impaired in a dose-dependent manner"},
      {"measurement": "concentration at which a significant decrease in ID1 protein levels was observed", "setting": "ID1", "result": 10, "unit": "µM"},
      {"measurement": "levels of co-precipitated E47 / ID1", "setting": "E47-ID1 cellular complex", "result": "markedly reduced the levels of the co-precipitated proteins"},
      {"measurement": "HUVEC migration after scratch", "setting": "HUVECs [2]", "result": "significantly impaired HUVEC migration"},
      {"measurement": "Cyclin D1 levels", "setting": "Cyclin D1", "result": "reduction in Cyclin D1 levels"},
      {"measurement": "half-life", "setting": "[3]; male, BALB/c, mouse, eye, ip, 30 mg/kg", "result": 3.7, "unit": "h"},
      {"measurement": "maximum concentration in the eye", "setting": "[3]; mice, i.p. 30 mg/kg, after 30 min", "result": "~ 4 ng/eye"},
      {"measurement": "ID1 mRNA levels", "setting": "ID1 mRNA", "result": "increase in ID1 mRNA levels"},
      {"measurement": "cell viability / growth", "setting": "HUVECs [4]", "result": "reduced cell viability"},
      {"measurement": "clinical chemistry parameters and hematology", "setting": "[5]", "result": "within normal limits"},
      {"measurement": "gross necropsy and histopathological evaluation of all major organs", "setting": "[5]", "result": "No abnormal findings"},
      {"measurement": "mortality or morbidity", "setting": "[5]", "result": "no mortality or morbidity was observed"},
      {"measurement": "weight loss", "setting": "[5]", "result": "no significant weight loss"},
      {"measurement": "ID1, ID2, ID3 and ID4 protein levels", "setting": "ID1, ID2, ID3, and ID4", "result": "reduced levels of ID1, ID2, ID3, and ID4"},
      {"measurement": "water solubility", "setting": "Water solubility", "result": "water insoluble"}
    ]}
  ]
}
